Laboratory results taken from article PMC4764993 (Canadian journal of physiology and pharmacology, 2015).

Target: MMP-9 (Homo sapiens, UniProt P14780)
Test: In-vitro MMP-9 cleavage assay of synthetic OPN-peptides
Type: biochemical
Settings: active MMP-9, 20:1 (w/w), 37 °C, 24 h; MS/MS identification of fragments
Summary of the method: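 Synthetic N-acetylated, C-amidated mouse OPN peptides, each spanning a candidate cleavage site mid-sequence, incubated with active MMP-9 at 20:1 (w/w) in 1× zymogram developing buffer, 37 °C, 24 h. Controls lacked enzyme or peptide. Reactions C18-desalted, then LC-MS/MS (5–45% acetonitrile over 20 min; MS resolution 70 000, MS2 17 500). Fragments compared against both controls.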

Sequence of MMP-9 (P14780 107-707 limits assumed, species assumed): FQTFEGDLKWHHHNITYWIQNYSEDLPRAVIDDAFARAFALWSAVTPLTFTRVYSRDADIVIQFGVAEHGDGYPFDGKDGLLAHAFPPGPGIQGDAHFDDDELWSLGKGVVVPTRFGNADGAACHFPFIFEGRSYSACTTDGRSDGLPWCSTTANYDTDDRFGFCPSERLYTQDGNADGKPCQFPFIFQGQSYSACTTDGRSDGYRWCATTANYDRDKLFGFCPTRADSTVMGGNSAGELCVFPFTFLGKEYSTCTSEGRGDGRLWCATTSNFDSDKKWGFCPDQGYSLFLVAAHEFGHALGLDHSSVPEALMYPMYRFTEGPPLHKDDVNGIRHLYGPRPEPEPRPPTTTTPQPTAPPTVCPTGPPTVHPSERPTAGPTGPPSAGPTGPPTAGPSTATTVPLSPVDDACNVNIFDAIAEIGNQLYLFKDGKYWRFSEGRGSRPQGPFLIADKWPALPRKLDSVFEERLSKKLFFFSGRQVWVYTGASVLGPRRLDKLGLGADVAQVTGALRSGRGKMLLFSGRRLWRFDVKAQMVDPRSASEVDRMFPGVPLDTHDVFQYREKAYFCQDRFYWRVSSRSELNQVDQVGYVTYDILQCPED

Ac-NGRGDSLAYGLRSKSRSFQV-NH2 [GL fragment]
MMP-9 cleavage site(s) found in the synthetic peptide: GL (position 151–152)

Ac-SLDVIPVAQLLSMPSDQDNN-NH2 [LL fragment]
MMP-9 cleavage site(s) found in the synthetic peptide: AQ and LL; position 193-194 and 195-196
